Our source for the inhibition, Cytotoxicity and IC50 values is ChEMBL document CHEMBL1145072, “Synthesis and biological evaluation of novel flavone-8-acetic acid derivatives as reversible inhibitors of aminopeptidase N/CD13” (J Med Chem, 2003).

Each structure is given as a SMILES string.

Test [1] concerns the target Aminopeptidase N (Homo sapiens) (UniProt P15144). The test can be described thus: In vitro inhibition of aminopeptidase N (APN) activity in intact U937 cells in presence of Ala-pNA and 10e-3 M concentration of compound. The class given is cell-based. Particulars: U-937. The method, boiled down:
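Intact U937 cells (5 × 10⁵) incubated 15 min at 37 °C in 0.1 mL peptidase buffer with Ala-pNA (0.5 mg/mL) and compound at 10^-3 M. pNA release read at 405 nm. Remaining activity expressed as percent of uninhibited control; mean of three to ten experiments ± SD.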
Target sequence in this assay (P15144 whole entry): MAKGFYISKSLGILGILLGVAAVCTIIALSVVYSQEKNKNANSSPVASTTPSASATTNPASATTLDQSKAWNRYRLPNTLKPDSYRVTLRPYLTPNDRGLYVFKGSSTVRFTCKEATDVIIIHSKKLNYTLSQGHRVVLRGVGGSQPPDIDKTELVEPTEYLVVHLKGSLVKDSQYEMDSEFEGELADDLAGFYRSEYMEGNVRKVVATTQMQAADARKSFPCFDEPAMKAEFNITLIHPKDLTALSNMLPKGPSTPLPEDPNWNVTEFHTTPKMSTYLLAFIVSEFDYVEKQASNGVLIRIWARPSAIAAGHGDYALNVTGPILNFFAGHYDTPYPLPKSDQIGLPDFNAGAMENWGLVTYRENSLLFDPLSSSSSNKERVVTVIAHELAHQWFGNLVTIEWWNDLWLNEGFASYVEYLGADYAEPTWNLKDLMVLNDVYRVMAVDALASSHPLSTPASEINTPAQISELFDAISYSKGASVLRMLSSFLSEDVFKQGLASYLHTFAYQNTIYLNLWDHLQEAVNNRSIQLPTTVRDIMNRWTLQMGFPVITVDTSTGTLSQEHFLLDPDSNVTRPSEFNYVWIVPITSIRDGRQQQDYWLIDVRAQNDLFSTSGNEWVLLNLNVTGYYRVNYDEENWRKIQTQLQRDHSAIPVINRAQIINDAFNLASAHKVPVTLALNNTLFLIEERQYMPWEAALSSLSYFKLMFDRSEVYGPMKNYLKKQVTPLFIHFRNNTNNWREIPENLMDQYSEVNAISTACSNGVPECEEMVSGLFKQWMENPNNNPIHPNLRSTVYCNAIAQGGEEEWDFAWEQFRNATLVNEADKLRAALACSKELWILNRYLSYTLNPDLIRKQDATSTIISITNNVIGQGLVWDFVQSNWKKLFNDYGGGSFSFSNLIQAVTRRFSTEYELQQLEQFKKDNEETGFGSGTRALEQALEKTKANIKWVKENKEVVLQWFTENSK

Test [2] relates to U-937. Briefly: In vitro cytotoxicity towards U937 cell growth was evaluated after 3 days of incubation (10e-4 M). The class given is functional, Homo sapiens. The method, boiled down:
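Human monoblastic U937 cells in RPMI 1640 with 10% heat-inactivated FCS, 5% CO2, 37 °C; seeded at 0.5 × 10⁵ cells/mL in fresh medium and exposed continuously to 10^-4 M compound for 3 days. Cells then washed twice and counted, and viability determined by trypan blue exclusion.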

Test [3] deals with T1, Neprilysin (Rattus norvegicus) (UniProt P07861).
T1 sequence (whole entry): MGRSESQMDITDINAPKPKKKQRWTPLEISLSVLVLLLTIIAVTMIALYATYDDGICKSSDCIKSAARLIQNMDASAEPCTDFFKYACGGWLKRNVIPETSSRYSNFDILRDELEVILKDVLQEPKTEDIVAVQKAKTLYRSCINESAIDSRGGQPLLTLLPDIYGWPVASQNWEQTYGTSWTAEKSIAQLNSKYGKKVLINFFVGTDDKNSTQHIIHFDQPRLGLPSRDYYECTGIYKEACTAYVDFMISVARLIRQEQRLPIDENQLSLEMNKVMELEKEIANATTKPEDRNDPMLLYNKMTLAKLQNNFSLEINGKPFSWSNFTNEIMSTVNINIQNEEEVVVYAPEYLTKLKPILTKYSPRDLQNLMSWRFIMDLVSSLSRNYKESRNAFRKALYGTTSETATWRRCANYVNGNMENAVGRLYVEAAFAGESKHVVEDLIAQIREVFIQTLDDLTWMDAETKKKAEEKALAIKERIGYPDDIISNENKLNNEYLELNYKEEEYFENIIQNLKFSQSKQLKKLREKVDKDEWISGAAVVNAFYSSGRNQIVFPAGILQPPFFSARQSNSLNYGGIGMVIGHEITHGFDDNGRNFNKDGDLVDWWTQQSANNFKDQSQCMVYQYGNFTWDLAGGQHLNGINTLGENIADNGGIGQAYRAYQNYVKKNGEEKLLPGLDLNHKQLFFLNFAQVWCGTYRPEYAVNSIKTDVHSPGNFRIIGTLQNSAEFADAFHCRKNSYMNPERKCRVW
Briefly: Inhibition of neutral endopeptidase (NEP[…]) at 0.3*10e-3 M compound concentration.

Test [4] addresses T2, Aminopeptidase N (Sus scrofa) (UniProt P15145).
T2 sequence (whole entry): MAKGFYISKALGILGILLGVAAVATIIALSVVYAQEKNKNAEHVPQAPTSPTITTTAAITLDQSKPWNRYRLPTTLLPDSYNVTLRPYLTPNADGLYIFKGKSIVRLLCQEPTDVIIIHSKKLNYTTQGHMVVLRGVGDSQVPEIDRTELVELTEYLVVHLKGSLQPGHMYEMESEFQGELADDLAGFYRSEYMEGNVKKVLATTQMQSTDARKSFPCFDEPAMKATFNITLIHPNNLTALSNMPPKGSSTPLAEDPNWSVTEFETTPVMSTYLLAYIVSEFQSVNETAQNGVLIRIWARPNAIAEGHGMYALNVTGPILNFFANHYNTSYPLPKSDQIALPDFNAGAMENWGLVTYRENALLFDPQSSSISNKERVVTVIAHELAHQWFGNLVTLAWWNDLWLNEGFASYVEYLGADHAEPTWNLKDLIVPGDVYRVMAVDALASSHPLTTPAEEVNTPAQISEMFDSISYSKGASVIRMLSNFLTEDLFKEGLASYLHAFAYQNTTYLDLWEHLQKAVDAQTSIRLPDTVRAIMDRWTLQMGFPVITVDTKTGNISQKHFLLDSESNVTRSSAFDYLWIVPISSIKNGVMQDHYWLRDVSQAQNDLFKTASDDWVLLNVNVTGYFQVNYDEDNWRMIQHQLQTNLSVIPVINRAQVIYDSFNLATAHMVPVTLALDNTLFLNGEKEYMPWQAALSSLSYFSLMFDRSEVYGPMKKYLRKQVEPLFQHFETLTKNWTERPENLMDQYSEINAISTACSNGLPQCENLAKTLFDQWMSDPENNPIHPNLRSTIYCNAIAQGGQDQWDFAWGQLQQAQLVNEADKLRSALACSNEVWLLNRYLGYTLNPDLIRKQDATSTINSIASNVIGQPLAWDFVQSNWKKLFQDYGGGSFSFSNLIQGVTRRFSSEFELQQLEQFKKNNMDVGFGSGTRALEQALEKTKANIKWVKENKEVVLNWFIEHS
The test can be described thus: Inhibition of cell surface aminopeptidase N (APN/CD13) at 0.3*10e-3 M compound concentration.

Test [5] concerns the target Aminopeptidase N (Homo sapiens) (UniProt P15144). The test can be described thus: Inhibitory concentration of compound towards cell surface aminopeptidase N (APN/CD13) on human U937 cells.
Target sequence in this assay (P15144 whole entry, looked up): as the sequence (P15144 whole entry) above

Usually inhibition stands for the drop in the measured response relative to a control, in per cent. For `O=C(O)Cc1cccc2c(=O)c([N+](=O)[O-])c(-c3ccccc3C(=O)OCc3ccccc3)oc12`, the inhibition in test [1] amounted to 77%. The compound also registered a Cytotoxicity in test [2] of over 40%.
Regarding `O=c1cc(-c2ccccc2)oc2ccccc12` [FLAVONE], the inhibition in test [1] was 5%. In test [2], this compound registered a Cytotoxicity of under 10%.
In the case of `COc1cc(-c2oc3cc(O)cc(O)c3c(=O)c2O)ccc1O`, the inhibition came to 49% in test [3] and 73% in test [4].
`CC(C)C[C@H](NC(=O)[C@@H](O)[C@H](N)Cc1ccccc1)C(=O)O` [UBENIMEX]: in test [1], the inhibition came to 85%. Besides, the Cytotoxicity in test [2] is reported as over 40%.
For `COCOC(=O)Cc1cccc2c(=O)c([N+](=O)[O-])c(-c3ccccc3OCc3ccccc3)oc12`, in that order: 32% and over 95%.
For `Cl.Nc1c(-c2ccccc2)oc2c(CC(=O)O)cccc2c1=O`, in that order: 33% and under 10%.
In the same order, the values of `COCOC(=O)Cc1cccc2c(=O)c3c(oc12)-c1ccccc1OC(=O)N3` are 25% and over 95%.
Consider `O=c1c([N+](=O)[O-])c(-c2ccccc2)oc2ccccc12`, for which the inhibition in test [1] came to 30%. Besides, the Cytotoxicity in test [2] is recorded as under 10%.
As to `COC(=O)c1ccccc1-c1oc2c(CC(=O)O)cccc2c(=O)c1[N+](=O)[O-]`, the inhibition in test [1] is 66%. Also, the Cytotoxicity in test [2] is on record as under 10%.
In the same order, the values of `COc1ccc(-c2oc3c(CC(=O)O)cccc3c(=O)c2[N+](=O)[O-])cc1[N+](=O)[O-]` are 61% and under 10%.
Turning to `O=C(O)Cc1cccc2c(=O)c([N+](=O)[O-])c(-c3ccccc3OCc3ccccc3)oc12`, the inhibition in test [1] stood at 76%. The compound also gave a Cytotoxicity in test [2] of over 55%.
On to `O=CCc1cccc2c(=O)c([N+](=O)[O-])c(-c3ccccc3)oc12`, for which the inhibition in test [1] is 51%. The compound further registered a Cytotoxicity in test [2] of over 40%.
Consider `O=C(O)Cc1cccc2c(=O)c([N+](=O)[O-])c(-c3ccc([N+](=O)[O-])cc3)oc12`, for which, in test [1], the inhibition amounted to 63%. Further, the Cytotoxicity in test [2] is under 10%.
For `COc1cccc(-c2oc3c(CC(=O)O)cccc3c(=O)c2[N+](=O)[O-])c1[N+](=O)[O-]`, in that order: 75% and under 10%.
For `COc1ccc([N+](=O)[O-])c(-c2oc3c(CC(=O)O)cccc3c(=O)c2[N+](=O)[O-])c1`, the inhibition in test [1] turned out to be 80%. Further, the Cytotoxicity in test [2] is given as under 10%.
As for `COCOC(=O)Cc1cccc2c(=O)c([N+](=O)[O-])c(-c3ccccc3[N+](=O)[O-])oc12`, the inhibition in test [1] worked out at 48%. Further, the Cytotoxicity in test [2] is over 85%.
Take `COCOC(=O)Cc1cccc2c(=O)c(N)c(-c3ccccc3O)oc12`: the inhibition in test [1] is 19%. For the same compound, in test [2], the Cytotoxicity is recorded as over 65%.
In the case of `COc1ccccc1-c1oc2c(CC(=O)O)cccc2c(=O)c1[N+](=O)[O-]`, the inhibition in test [1] was found to be 69%. In test [2], this compound came in with a Cytotoxicity of over 20%.
In the same order, the values of `C=CCc1cccc2c(=O)c([N+](=O)[O-])c(-c3ccccc3[N+](=O)[O-])oc12` are 16% and under 10%.
For `O=c1c(O)c(-c2ccc(O)c(O)c2)oc2cc(O)cc(O)c12`, the inhibition in test [3] was determined as 49%; in test [4], 73%.
Consider `O=c1cc(-c2ccccc2)oc2cc(O)c(O)c(O)c12`, for which the inhibition came to 36% in test [3] and 57% in test [4].
In the case of `O=C(O)Cc1cccc2c(=O)c([N+](=O)[O-])c(-c3cccc([N+](=O)[O-])c3)oc12`, the inhibition in test [1] was found to be 44%. In addition, in test [2], the Cytotoxicity is recorded as under 10%.
In the case of `O=C(O)Cc1cccc2c(=O)c3c(oc12)-c1ccccc1NC(=O)N3`, in test [1], the inhibition was 8%. The Cytotoxicity in test [2] is given as under 10%.
For `O=C(O)Cc1cccc2c(O)c3nc4ccccc4c-3oc12`, in test [1], the inhibition was found to be 10%. Further, in test [2], the Cytotoxicity is recorded as 30%.
On to `O=C(O)Cc1cccc2c(=O)c([N+](=O)[O-])c(-c3ccccc3)oc12`, for which the inhibition in test [1] came out at 68%. The compound further registered a Cytotoxicity in test [2] of under 10%.
With `O=C(O)Cc1cccc2c(=O)cc(-c3ccccc3)oc12` [MITOFLAXONE], the inhibition in test [1] stood at 30%. In test [2], this compound displayed a Cytotoxicity of under 10%.
As for `O=C(O)Cc1cccc2c(=O)cc(-c3ccccc3[N+](=O)[O-])oc12`, in test [1], the inhibition is 83%. The compound also displayed a Cytotoxicity in test [2] of over 80%.
As to `O=C(O)Cc1cccc2c(=O)c3c(oc12)-c1ccccc1OC(=O)N3`, the inhibition in test [1] was 19%. Moreover, in test [2], the Cytotoxicity was found to be 30%.
For `O=C(O)Cc1cccc2c(=O)c([N+](=O)[O-])c(-c3ccccc3Cl)oc12`, in that order: 76% and 30%.
For `COC(=O)Cc1cccc2c(=O)c([N+](=O)[O-])c(-c3ccccc3)oc12`, in that order: under 5% and under 10%.
With `COc1ccc(-c2oc3c(CC(=O)O)cccc3c(=O)c2[N+](=O)[O-])cc1`, the inhibition in test [1] was 64%. The compound further showed a Cytotoxicity in test [2] of over 40%.
Turning to `O=c1c([N+](=O)[O-])c(-c2ccccc2[N+](=O)[O-])oc2ccccc12`, the inhibition in test [1] was under 5%. The compound also returned a Cytotoxicity in test [2] of over 40%.
A word on the IC50: it is the concentration that gives 50% inhibition. A low value points to higher potency. As to `O=C(O)Cc1cccc2c(=O)c([N+](=O)[O-])c(-c3ccccc3[N+](=O)[O-])oc12`, the inhibition in test [1] stood at 88%. Further, in test [2], the Cytotoxicity is reported as under 10%. The compound also had a 50% inhibitory concentration (IC50) in test [5] of 25 µM.
